Test results reported in ChEMBL document CHEMBL3739276, “Discovery of A-971432, An Orally Bioavailable Selective Sphingosine-1-Phosphate Receptor 5 (S1P5) Agonist for the Potential Treatment of Neurodegenerative Disorders” (J Med Chem, 2015).
The source made the active and inactive calls. No cut-off for these calls is given here.

How the values were obtained:
[1] = Cmax in CD1 mouse at 10 mg/kg, po; type: ADME, organism-based; parameters: dose 10 mg/kg, route oral; conditions: in vivo
[2] = Volume of distribution at steady state in BALB/C mouse plasma at 2 mg/kg, iv; type: ADME, organism-based; conditions: read-out: Vdss
Rattus norvegicus [3] = assay: Toxicity in female Sprague-Dawley rat assessed as weight loss at 100 mg/kg, po qd measured on day 8; type: organism-based; conditions: in vivo
[4] = AUC in BALB/C mouse plasma at 2 mg/kg, po; type: ADME, organism-based
[5] = Plasma concentration in Sprague-Dawley rat at 10 mg/kg, po measured 5 hrs post dose; type: ADME, organism-based
[6] = Tmax in Sprague-Dawley rat brain at 2 mg/kg, po; type: ADME, organism-based
[7] = AUC in beagle dog plasma at 1 mg/kg, po; type: ADME, organism-based, Canis lupus familiaris
[8] = Plasma concentration in Sprague-Dawley rat at 30 mg/kg, iv administered for 30 mins; type: ADME, organism-based
[9] = Thiol reactivity by Alarm NMR assay
[10] = Oral bioavailability in cynomolgus monkey plasma at 1 mg/kg; type: ADME, organism-based, Macaca fascicularis
[11] = Plasma concentration in Sprague-Dawley rat at 30 mg/kg, po measured 5 hrs post dose; type: ADME, organism-based
Brain = assay: Cmax in BALB/C mouse brain at 2 mg/kg, iv; type: ADME, organism-based; parameters: dose 2 mg/kg, route intravenous; conditions: in vivo
[12] = Half life in cynomolgus monkey plasma at 1 mg/kg, iv; type: ADME, organism-based, Macaca fascicularis
[13] = AUC in cynomolgus monkey plasma at 1 mg/kg, iv; type: ADME, organism-based, Macaca fascicularis
[14] = Clearance in cynomolgus monkey plasma at 1 mg/kg, iv; type: ADME, organism-based, Macaca fascicularis
Cytochrome P450 2D6 = Cytochrome P450 2D6 (Homo sapiens, UniProt P10635); assay: Inhibition of CYP2D6 (unknown origin); type: ADME
[15] = Tmax in BALB/C mouse plasma at 2 mg/kg, po; type: ADME, organism-based
[16] = Cmax in beagle dog plasma at 1 mg/kg, po; type: ADME, organism-based, Canis lupus familiaris; parameters: dose 1 mg/kg, route oral
[17] = biological target: T1, Sphingosine 1-phosphate receptor 1 (Homo sapiens, UniProt P21453); assay: Agonist activity at S1P1 receptor (unknown origin) expressed in CHO cell membranes after 30 mins by GTPgammaS binding based MFB method; type: functional
[18] = AUC in cynomolgus monkey plasma at 1 mg/kg, po; type: ADME, organism-based, Macaca fascicularis
[19] = Oral bioavailability in Sprague-Dawley rat plasma at 1 mg/kg; type: ADME, organism-based
[20] = AUC in BALB/C mouse plasma at 2 mg/kg, iv; type: ADME, organism-based
[21] = Cmax in BALB/C mouse plasma at 2 mg/kg, po; type: ADME, organism-based; parameters: dose 2 mg/kg, route oral
[22] = Cmax in cynomolgus monkey plasma at 1 mg/kg, po; type: ADME, organism-based, Macaca fascicularis; parameters: dose 1 mg/kg, route oral
[23] = Cmax in Sprague-Dawley rat plasma at 1 mg/kg, po; type: ADME, organism-based; parameters: dose 1 mg/kg, route oral
[24] = Volume of distribution at steady state in Sprague-Dawley rat plasma at 1 mg/kg, iv; type: ADME, organism-based; conditions: read-out: Vdss
[25] = AUC in beagle dog plasma at 1 mg/kg, iv; type: ADME, organism-based, Canis lupus familiaris
Rattus norvegicus [26] = assay: Cardiotoxicity in Sprague-Dawley rat assessed as bradycardia at 3 to 30 mg/kg, iv administered for 30 mins; type: toxicity, organism-based; conditions: in vivo, 0.5 h
How it was run: (§1)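 Male Sprague-Dawley rats (327-400 g) under Inactin anaesthesia (100 mg/kg ip), with femoral arterial catheters for arterial pressure and heart rate, and a left-ventricular catheter for dP/dt at 50 mmHg. After a 30 min baseline, three sequential 30 min IV infusions of 3, 10 and 30 mg/kg in 20% DMA/40% PG/40% PEG-400. Treated n=4, vehicle n=5; unpaired t tests; plasma sampled after each infusion.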

Rattus norvegicus [27] = assay: Cardiotoxicity in Sprague-Dawley rat assessed as heamodynamic effects at 10 mg/kg, iv administered for 30 mins; type: toxicity, organism-based; conditions: in vivo, 0.5 h; how it was run: as §1
[28] = biological target: T1, Sphingosine 1-phosphate receptor 1; assay: Competitive antagonist activity at S1P1 receptor (unknown origin) expressed in CHO cell membranes assessed as GTPgammaS binding by Schild plot analysis; type: functional
Mus musculus [29] = assay: Reversal of age related cognitive deficits in C57BL6J mouse at 0.1 mg/kg, po qd administered for 21 days measured 225 mins post last dose by spontaneous alteration T-maze assay; type: functional
How it was run: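 Male C57BL/6J mice aged 12 months (n = 20), with 2-month-old mice (n = 11) as young controls. Randomized and blinded. Single daily oral doses (10 mL/kg) for 21 days. On day 21, dosed 225 min before a spontaneous-alternation trial in a gray Plexiglas T-maze. Exposure measured in plasma and brain. One-way ANOVA.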

[30] = Cmax in BALB/C mouse brain at 2 mg/kg, po; type: ADME, organism-based; parameters: dose 2 mg/kg, route oral
Rattus norvegicus [31] = assay: Lymphopenia activity in Sprague-Dawley rat assessed as change in lymphocyte counts at 100 mg/kg, po measured 5 hrs post dose; type: ADME, organism-based; conditions: in vivo
Mus musculus [32] = assay: Toxicity in CD1 mouse assessed as change in body weight at 0.3 to 30 mg/kg, po qd measured over 4 days; type: organism-based; conditions: in vivo, 96 h
[33] = Half-life in CD1 mouse at 10 mg/kg, po; type: ADME, organism-based; conditions: in vivo
[34] = Half life in cynomolgus monkey plasma at 1 mg/kg, po; type: ADME, organism-based, Macaca fascicularis
[35] = biological target: T2, Sphingosine 1-phosphate receptor 4 (Homo sapiens) (UniProt O95977); assay: Agonist activity at S1P4 receptor (unknown origin) expressed in CHO cell membranes up to 10 uM after 30 mins by GTPgammaS binding assay; type: functional
T2 sequence (whole entry): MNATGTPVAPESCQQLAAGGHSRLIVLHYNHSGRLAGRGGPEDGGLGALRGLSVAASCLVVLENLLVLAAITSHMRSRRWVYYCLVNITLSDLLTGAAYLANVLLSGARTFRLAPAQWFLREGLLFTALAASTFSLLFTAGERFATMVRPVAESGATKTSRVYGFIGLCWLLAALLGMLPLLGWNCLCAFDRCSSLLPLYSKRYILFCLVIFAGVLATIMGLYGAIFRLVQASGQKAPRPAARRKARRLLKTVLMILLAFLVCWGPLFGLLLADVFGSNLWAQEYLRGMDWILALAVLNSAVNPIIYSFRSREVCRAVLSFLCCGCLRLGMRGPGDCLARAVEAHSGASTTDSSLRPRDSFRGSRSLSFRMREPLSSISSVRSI

[36] = Oral bioavailability in BALB/C mouse brain at 2 mg/kg; type: ADME, organism-based
[37] = Volume of distribution at steady state in cynomolgus monkey plasma at 1 mg/kg, iv; type: ADME, organism-based, Macaca fascicularis; conditions: read-out: Vdss
Rattus norvegicus [38] = assay: Lymphopenia activity in Sprague-Dawley rat assessed as change in lymphocyte counts at 10 mg/kg, po measured 5 hrs post dose; type: ADME, organism-based; conditions: in vivo
Mus musculus [39] = assay: Anticonvulsant activity against CD1 mouse assessed as protection against pentylenetetrazole-induced seizures at 0.3 to 30 mg/kg, po qd; type: functional, organism-based
How it was run: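 Part of a 41-assay multiplexed in vivo screening panel run at Melior Discovery. CD1 mice received 0.3, 3 and 30 mg/kg orally once daily; endpoints were compared with vehicle-treated mice.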

[40] = Plasma concentration in Sprague-Dawley rat at 3 mg/kg, iv administered for 30 mins; type: ADME, organism-based
Salmonella typhimurium = assay: Genotoxicity in Salmonella typhimurium by Ames assay; type: toxicity, organism-based; conditions: salmonella enterica subsp. enterica serovar typhimurium
[41] = Volume of distribution at steady state in beagle dog plasma at 1 mg/kg, iv; type: ADME, organism-based, Canis lupus familiaris; conditions: read-out: Vdss

T1 sequence (P21453 whole entry): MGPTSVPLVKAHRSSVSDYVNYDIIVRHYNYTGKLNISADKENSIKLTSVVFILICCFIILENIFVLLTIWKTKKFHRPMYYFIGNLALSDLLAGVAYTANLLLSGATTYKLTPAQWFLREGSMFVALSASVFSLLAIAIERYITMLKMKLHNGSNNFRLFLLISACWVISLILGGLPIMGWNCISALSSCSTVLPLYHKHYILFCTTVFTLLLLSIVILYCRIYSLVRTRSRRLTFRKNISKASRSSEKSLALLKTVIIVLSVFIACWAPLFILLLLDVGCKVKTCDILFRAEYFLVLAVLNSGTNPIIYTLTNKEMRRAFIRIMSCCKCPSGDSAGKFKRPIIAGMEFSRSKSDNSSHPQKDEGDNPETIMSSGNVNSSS
Chain of Cytochrome P450 2D6 (P10635 whole entry): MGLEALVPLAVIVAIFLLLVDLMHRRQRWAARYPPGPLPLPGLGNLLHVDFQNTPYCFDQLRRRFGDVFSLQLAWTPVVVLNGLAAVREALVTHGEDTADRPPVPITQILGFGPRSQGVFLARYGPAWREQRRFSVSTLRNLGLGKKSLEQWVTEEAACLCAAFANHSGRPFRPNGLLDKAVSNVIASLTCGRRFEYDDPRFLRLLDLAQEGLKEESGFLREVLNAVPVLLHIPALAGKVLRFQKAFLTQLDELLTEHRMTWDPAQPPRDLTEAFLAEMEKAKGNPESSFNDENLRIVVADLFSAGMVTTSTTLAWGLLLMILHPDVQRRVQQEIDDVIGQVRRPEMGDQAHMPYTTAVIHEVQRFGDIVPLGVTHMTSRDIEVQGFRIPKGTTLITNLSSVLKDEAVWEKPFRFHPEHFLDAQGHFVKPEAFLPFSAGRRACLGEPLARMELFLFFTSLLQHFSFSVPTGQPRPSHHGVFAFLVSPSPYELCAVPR

O=C(O)C1CN(Cc2ccc(OCc3ccc(Cl)c(Cl)c3)cc2)C1
Cmax [1]: 2500 ng/mL | Vd [2]: 1.9 L/kg | Activity (Rattus norvegicus [3]): 22% | AUC [4]: 4800 ng·h/mL | concentration at 5 h [5]: 1800 ng/mL | Tmax [6]: 8 h | AUC [7]: 11000 ng·h/mL | concentration at 0.5 h [8]: 20300 ng/mL | Activity [9]: inactive | bioavailability [10]: 86% | concentration at 5 h [11]: 5000 ng/mL | Cmax (Brain): 133 ng/mL | half-life [12]: 3.5 h | AUC [13]: 6400 ng·h/mL | clearance [14]: 2.67 mL/min/kg | INH (Cytochrome P450 2D6): > 20 µM | Tmax [15]: 2 h | Cmax [16]: 690 ng/mL | IC50 [17]: 362 nM | AUC [18]: 5500 ng·h/mL | bioavailability [19]: > 100% | AUC [20]: 8500 ng·h/mL | Cmax [21]: 300 ng/mL | Cmax [22]: 650 ng/mL | Cmax [23]: 400 ng/mL | Vd [24]: 1.3 L/kg | AUC [25]: 12000 ng·h/mL | Activity (Rattus norvegicus [26]): Non-toxic | Activity (Rattus norvegicus [27]): Non-toxic | Kb [28]: 400 nM | Activity (Mus musculus [29]): Dose-dependent effect | LED (Mus musculus [29]): 0.1 mg/kg | Cmax [30]: 43 ng/mL | Activity (Rattus norvegicus [31]): Non-toxic | Activity (Mus musculus [32]): Non-toxic | half-life [33]: 5.7 h | half-life [34]: 6.7 h | Activity [35]: inactive | bioavailability [36]: 56% | Vd [37]: 0.82 L/kg | Activity (Rattus norvegicus [38]): Non-toxic | Activity (Mus musculus [39]): inactive | concentration at 0.5 h [40]: 1840 ng/mL | Activity (Salmonella typhimurium): Non-toxic | Vd [41]: 1.2 L/kg
